From ChEMBL document CHEMBL1140052, “Novel insight in structure-activity relationship and bioanalysis of P-glycoprotein targeting highly potent tetrakishydroxymethyl substituted 3,9-diazatetraasteranes” (J Med Chem, 2008) come the findings set out here.

Calls of active or inactive are those of the source. No cut-off for these calls is given here.

For assay [1], the system named is L5178Y. Description: Inhibition of P-glycoprotein expressed in mouse L5178Y cells measured by rhodamine 123 uptake assessed as fluorescence activity ratio relative to wild type mouse L5178 cells at 10 uM. The class given is cell-based. In short, it runs like this:
(§1)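 Mouse T lymphoma parental L5178 and P-gp-expressing L5178Y cells at 2 × 10^6 cells/mL in serum-free McCoy's 5A medium. Compound added from DMSO stock, 10 min at rt. Rhodamine 123 then added (final 5.2 µM), 20 min at 37 °C. Two PBS washes, 1 × 10^4 cells read by flow cytometry. Ratio = subline/parental fluorescence, each corrected to its untreated control.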

In assay [2] the test system is L5178Y. Kind of assay: Inhibition of P-glycoprotein expressed in mouse L5178Y cells measured by rhodamine 123 uptake assessed as fluorescence activity ratio relative to wild type mouse L5178 cells at 1 uM. Format: cell-based. In short, it runs like this: as §1
Assay [3] is filed under the species Homo sapiens. Description: Induction of p-glycoprotein expression in human EPG 85-257 cells after 72 hrs by Western blot analysis. The class given is functional, cell-based. The gist of the method: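 Gastric carcinoma cells seeded at 5 × 10^5 cells/well and cultured 72 h with compound. Cells washed twice, proteins extracted with Triton X-100 and denatured 10 min at 95 °C. Protein quantified by amido black at 630 nm. 20 µg run on SDS-PAGE (4% stacking/6% resolving) and blotted. Probed with C219 (1:100) and peroxidase anti-mouse IgG (1:10000), chemiluminescence read-out. Anti-actin (1:50000) as loading control.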
A general note: Immunoblotting shows a protein as a band on a membrane.

Turning to `OC[C@]12C3N(Cc4ccccc4)C4[C@](CO)(C5N(Cc6ccccc6)C1[C@]3(CO)[C@@H](c1ccccc1)[C@@]45CO)[C@@H]2c1ccccc1`, the Ratio in assay [1] amounted to 29; in assay [2], 4.1.

As for `COc1ccc(CN2C3[C@]4(CO)C5N(Cc6ccc(OC)cc6)C6[C@](CO)(C2[C@@]6(CO)[C@@H](c2ccccc2)[C@@]35CO)[C@H]4c2ccccc2)cc1`, the Ratio in assay [1] was determined as 13; in assay [2], 3.5.

With `OC[C@]12C3N(Cc4ccccc4)C4[C@](CO)(C5N(Cc6ccccc6)C1[C@]3(CO)[C@H](c1ccc(OCc3ccccc3)cc1)[C@@]45CO)[C@H]2c1ccc(OCc2ccccc2)cc1`, the results for the Ratio in assay [1] and in assay [2] were 47 and 3.3, respectively.

In the case of `OC[C@]12C3N(Cc4cccc(OCc5ccccc5)c4)C4[C@](CO)(C5N(Cc6cccc(OCc7ccccc7)c6)C1[C@]3(CO)[C@@H](c1ccccc1)[C@@]45CO)[C@@H]2c1ccccc1`, the figures for the Ratio in assay [1] and in assay [2] were 205 and 117, respectively.

Regarding `OC[C@]12C3N(Cc4ccccc4)C4[C@](CO)(C5N(Cc6ccccc6)C1[C@]3(CO)[C@H](c1cccc(OCc3ccccc3)c1)[C@@]45CO)[C@H]2c1cccc(OCc2ccccc2)c1`, the Ratio in assay [1] came to 125; in assay [2], 65.

Turning to `OC[C@]12C3N(Cc4ccc(OCc5ccccc5)cc4)C4[C@](CO)(C5N(Cc6ccc(OCc7ccccc7)cc6)C1[C@]3(CO)[C@H](c1ccccc1)[C@@]45CO)[C@H]2c1ccccc1`, the Ratio worked out at 28 in assay [1] and 2.3 in assay [2].

For the molecule `COc1ccc(CCN(C)CCCC(C#N)(c2ccc(OC)c(OC)c2)C(C)C)cc1OC` (configuration not stated), the figures for the Ratio in assay [1] and in assay [2] were 4.1 and 2.1, respectively.

With `COc1ccc([C@H]2[C@@]3(CO)C4N(Cc5ccccc5)C5[C@]2(CO)C2N(Cc6ccccc6)C3[C@]4(CO)[C@H](c3ccc(OC)cc3)[C@@]52CO)cc1`, the Ratio in assay [1] turned out to be 57; in assay [2] it was 4.3. Further, in assay [3], the outcome was inactive.
